ChEMBL document CHEMBL1137710, “Synthesis and in vitro antitumor activity of new quinoxaline derivatives” (2009)

Key:
Type in all cases: functional
OVCAR-8 = assay: Growth inhibition of human OVCAR8 cells after 48 hrs by sulforhodamine B assay; conditions: OVCAR-8, 48 h; for CC50: read-out: pLC50 (the source's name) (converted); for TGI: read-out: pTGI (converted)
In short: (§1)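 NCI 60-human-tumor-cell-line panel, with compounds tested over a 5-log dose range. Values are taken from dose-response curves as log10 molar concentrations: GI50 is 50% net growth inhibition, TGI is total growth inhibition, and LC50 is 50% net cell death.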

IGROV-1 = assay: Growth inhibition of human IGROV1 cells after 48 hrs by sulforhodamine B assay; conditions: IGROV-1, 48 h; for CC50: read-out: pLC50 (the source's name) (converted); for TGI: read-out: pTGI (converted); in short: as §1
Malme-3M = assay: Growth inhibition of human MALME-3M cells after 48 hrs by sulforhodamine B assay; conditions: for CC50: read-out: pLC50 (the source's name) (converted); for TGI: read-out: pTGI (converted); in short: as §1
A498 = assay: Growth inhibition of human A498 cells after 48 hrs by sulforhodamine B assay; conditions: A498, 48 h; for CC50: read-out: pLC50 (the source's name) (converted); for TGI: read-out: pTGI (converted); in short: as §1
SR = assay: Growth inhibition of human SR cells after 48 hrs by sulforhodamine B assay
In short: (§2)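 Run in the NCI 60-human-tumour-cell-line panel, tested over a 5-log dose range. Dose–response curves gave three values per cell line, each as a log10 molar concentration: GI50 (50% inhibition of net cell growth), TGI (total inhibition of net growth) and LC50 (50% net cell death). The mean graph midpoint is the arithmetic mean over all lines, with insensitive lines entered at the highest concentration tested.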

KM12 = assay: Growth inhibition of human KM12 cells after 48 hrs by sulforhodamine B assay; conditions: KM12, 48 h; for TGI: read-out: pTGI (converted); in short: as §1
MCF7 = assay: Growth inhibition of human MCF7 cells after 48 hrs by sulforhodamine B assay; conditions: MCF7, 48 h; for CC50: read-out: pLC50 (the source's name) (converted); for TGI: read-out: pTGI (converted); in short: as §1
UACC-257 = assay: Growth inhibition of human UACC257 cells after 48 hrs by sulforhodamine B assay; conditions: UACC-257, 48 h; for CC50: read-out: pLC50 (the source's name) (converted); for TGI: read-out: pTGI (converted); in short: as §2
SK-OV-3 = assay: Growth inhibition of human SKOV3 cells after 48 hrs by sulforhodamine B assay; conditions: SK-OV-3, 48 h; for CC50: read-out: pLC50 (the source's name) (converted); for TGI: read-out: pTGI (converted); in short: as §1
CCRF-CEM = assay: Growth inhibition of human CCRF-CEM cells after 48 hrs by sulforhodamine B assay; conditions: for TGI: read-out: pTGI (converted); in short: as §1
ACHN = assay: Growth inhibition of human ACHN cells after 48 hrs by sulforhodamine B assay
UO-31 = assay: Growth inhibition of human UO31 cells after 48 hrs by sulforhodamine B assay; conditions: UO-31, 48 h; for CC50: read-out: pLC50 (the source's name) (converted); for TGI: read-out: pTGI (converted); in short: as §2
A549 = assay: Growth inhibition of human A549 cells after 48 hrs by sulforhodamine B assay; conditions: A549, 48 h; for TGI: read-out: pTGI (converted); in short: as §1
DU-145 = assay: Growth inhibition of human DU145 cells after 48 hrs by sulforhodamine B assay; conditions: DU-145, 48 h; for CC50: read-out: pLC50 (the source's name) (converted); for TGI: read-out: pTGI (converted); in short: as §1
MOLT-4 = assay: Growth inhibition of human MOLT4 cells after 48 hrs by sulforhodamine B assay; conditions: MOLT-4, 48 h; for TGI: read-out: pTGI (converted); in short: as §1
TK-10 = assay: Growth inhibition of human TK10 cells after 48 hrs by sulforhodamine B assay; conditions: TK-10, 48 h; for CC50: read-out: pLC50 (the source's name) (converted); for TGI: read-out: pTGI (converted); in short: as §2
T47D = assay: Growth inhibition of human T47D cells after 48 hrs by sulforhodamine B assay; conditions: for CC50: read-out: pLC50 (the source's name) (converted); for TGI: read-out: pTGI (converted); in short: as §2
NCI-H460 [1] = assay: Anticancer activity against human NCI-H460 cells assessed as cell growth at 100 uM after 48 hrs by sulforhodamine B assay; conditions: NCI-H460, 48 h, read-out: Activity
NCI-H226 = assay: Growth inhibition of human NCI-H226 cells after 48 hrs by sulforhodamine B assay; conditions: NCI-H226, 48 h; for TGI: read-out: pTGI (converted); in short: as §1
NCI-H460 [2] = assay: Growth inhibition of human NCI-H460 cells after 48 hrs by sulforhodamine B assay; conditions: NCI-H460, 48 h; for TGI: read-out: pTGI (converted); in short: as §1
HL-60(TB) = assay: Growth inhibition of human HL-60(TB) cells after 48 hrs by sulforhodamine B assay; conditions: HL-60, 48 h; for TGI: read-out: pTGI (converted)
In short: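 Tested only on compounds active in a three-line prescreen, in the NCI 60-human-tumour-cell-line panel over a 5-log dose range. Values come from dose–response curves as log10 molar GI50, the concentration inhibiting 50% net cell growth. Log10 TGI (total growth inhibition) and log10 LC50 (50% net cell death) were derived too. Mean graph midpoints include insensitive lines at the highest concentration tested.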

SN12C = assay: Growth inhibition of human SN12C cells after 48 hrs by sulforhodamine B assay; conditions: for CC50: read-out: pLC50 (the source's name) (converted); for TGI: read-out: pTGI (converted); in short: as §2
HOP-62 = assay: Growth inhibition of human HOP62 cells after 48 hrs by sulforhodamine B assay; conditions: HOP-62, 48 h; for TGI: read-out: pTGI (converted); in short: as §1
PC-3 = assay: Growth inhibition of human PC3 cells after 48 hrs by sulforhodamine B assay; conditions: PC-3, 48 h; for CC50: read-out: pLC50 (the source's name) (converted); for TGI: read-out: pTGI (converted); in short: as §1

## Nc1cc(N)c2nc(-c3ccccc3)c(Sc3ccc(Cl)c(Cl)c3)nc2c1
OVCAR-8
  GI50: 24.5 µM
  CC50: > 100 µM
  TGI: > 100 µM
IGROV-1
  GI50: 2.95 µM
  CC50: > 100 µM
  TGI: 27.5 µM
Malme-3M
  GI50: 19.5 µM
  CC50: > 100 µM
  TGI: 50.1 µM
A498
  GI50: 17 µM
  CC50: 57.5 µM
  TGI: 30.9 µM
SR
  GI50: 4.68 µM
  LC50 (concentration giving 50% net cell death): > 100 µM
SR; read-out: pTGI (converted)
  TGI: 35.5 µM
KM12
  GI50: 11.2 µM
  LC50 (50% net cell kill): > 100 µM
  TGI: > 100 µM
MCF7
  GI50: 5.25 µM
  CC50: > 100 µM
  TGI: 38 µM
UACC-257
  GI50: 17.8 µM
  CC50: > 100 µM
  TGI: 58.9 µM
SK-OV-3
  GI50: 14.8 µM
  CC50: > 100 µM
  TGI: 39.8 µM
CCRF-CEM
  GI50: 2.51 µM
  LC50: > 100 µM
  TGI: > 100 µM
ACHN
  GI50: 1.7 µM
ACHN; read-out: pLC50 (the source's name) (converted)
  CC50: 5.62 µM
ACHN; read-out: pTGI (converted)
  TGI: 3.09 µM
UO-31
  GI50: 3.8 µM
  CC50: > 100 µM
  TGI: > 100 µM
A549
  GI50: 13.5 µM
  LC50: > 100 µM
  TGI: 52.5 µM
DU-145
  GI50: 1.51 µM
  CC50: 9.77 µM
  TGI: 3.8 µM
MOLT-4
  GI50: 4.07 µM
  LC50: > 100 µM
  TGI: > 100 µM
TK-10
  GI50: 5.89 µM
  CC50: 53.7 µM
  TGI: 20 µM
T47D
  GI50: 13.2 µM
  CC50: > 100 µM
  TGI: > 100 µM
NCI-H460 [1]
  growth at 100 µM: 0%
NCI-H226
  GI50: 3.02 µM
  LC50: > 100 µM
  TGI: 9.12 µM
NCI-H460 [2]
  GI50: 10.5 µM
  LC50 (50% net cell kill): > 100 µM
  TGI: 33.9 µM
HL-60(TB)
  GI50: 7.94 µM
  LC50: > 100 µM
  TGI: > 100 µM
SN12C
  GI50: 7.59 µM
  CC50: 64.6 µM
  TGI: 23.4 µM
HOP-62
  GI50: 12.3 µM
  LC50: > 100 µM
  TGI: 77.6 µM
PC-3
  GI50: 3.47 µM
  CC50: > 100 µM
  TGI: 15.5 µM

## COc1ccc(Sc2nc3cc(N)cc(N)c3nc2-c2ccccc2)cc1
OVCAR-8
  GI50: > 100 µM
  CC50: > 100 µM
  TGI: > 100 µM
IGROV-1
  CC50: > 100 µM
  TGI: > 100 µM
Malme-3M
  GI50: 33.1 µM
  CC50: > 100 µM
  TGI: 95.5 µM
A498
  GI50: 17.4 µM
  CC50: 60.3 µM
  TGI: 32.4 µM
KM12
  GI50: 28.2 µM
  LC50 (50% net cell kill): > 100 µM
  TGI: > 100 µM
MCF7
  GI50: 16.6 µM
  CC50: > 100 µM
  TGI: > 100 µM
UACC-257
  GI50: 43.7 µM
  CC50: > 100 µM
  TGI: > 100 µM
SK-OV-3
  GI50: 33.1 µM
  CC50: > 100 µM
  TGI: > 100 µM
CCRF-CEM
  GI50: 2.29 µM
  LC50: > 100 µM
  TGI: 8.32 µM
UO-31
  GI50: 4.17 µM
  CC50: > 100 µM
  TGI: > 100 µM
A549
  GI50: 42.7 µM
  LC50: > 100 µM
  TGI: > 100 µM
DU-145
  GI50: 16.2 µM
  CC50: 69.2 µM
  TGI: 33.1 µM
MOLT-4
  GI50: 4.17 µM
  LC50: > 100 µM
  TGI: > 100 µM
TK-10
  GI50: 12.9 µM
  CC50: 72.4 µM
  TGI: 30.2 µM
T47D
  GI50: > 100 µM
  CC50: > 100 µM
  TGI: > 100 µM
NCI-H460 [1]
  growth at 100 µM: 0%
NCI-H226
  LC50: > 100 µM
  TGI: > 100 µM
NCI-H460 [2]
  GI50: 20 µM
  LC50 (50% net cell kill): > 100 µM
  TGI: > 100 µM
HL-60(TB)
  GI50: 4.27 µM
  LC50: > 100 µM
  TGI: > 100 µM
SN12C
  GI50: 6.03 µM
  CC50: 87.1 µM
  TGI: 24 µM
HOP-62
  GI50: > 100 µM
  LC50: > 100 µM
  TGI: > 100 µM
PC-3
  GI50: 1.74 µM
  CC50: 19.1 µM
  TGI: 5.13 µM
